Bioassay records from PubChem.
INS promoter act: TRM-6 insulin promoter activation | 130,000 compounds, 0.81% hits | TRM-6 cells, insulin promoter eGFP reporter, imaging; plate-scaled: unstimulated 0, stimulated control 100 | AID 1296 | activation, % at 2 µM;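 active means activation at 2 µM above a set limit, confirmed on inspection of the cell images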;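 further: share of cells whose green reporter signal exceeds an intensity cutoff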
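System: human fetal islet-derived TRM-6 cells with tamoxifen-inducible insulin promoter–eGFP reporter; input: seeding density of 1,000 cells per well; buffer or medium: Low-glucose (5.5 mM) medium with tamoxifen; incubation: compound exposure 48 h, 37 °C; measured by: high-content imaging of fixed cells with Hoechst nuclear stain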
An asterisk follows results filed as active. The full list was thinned out, with hits kept by preference.

SMILES	INS promoter act
CCCNC(=O)CC1Sc2ccccc2NC1=O (centres undefined)	111
COc1ccc(S(=O)(=O)N(C)CC(=O)N2CCOCC2)cc1	-7
O=C(NCCCn1ccnc1)c1cccc(S(=O)(=O)NCc2ccccc2)c1	400*
Cc1oc(-c2ccc(Cl)cc2)nc1CN1CCC(C(=O)NCc2cccs2)CC1	-3
O=C(c1cc(-c2ccccc2)on1)N1CCN(Cc2ccc3c(c2)OCO3)CC1	-5
COc1ccc(CCNC(=O)C2CCN(S(=O)(=O)c3c(C)noc3C)CC2)cc1OC	-66
COc1cc(OC)c(C(=O)NNC(=S)NC2CCCCC2)cc1OC	8
CC(=NC1CC1)C1=C(O)c2ccccc2C1=O	6
O=C(c1c[nH]c2ccc(S(=O)(=O)N3CCC4(CC3)OCCO4)cc2c1=O)N1CCOCC1	0
C=CCN1C(=O)/C(=C/c2ccc(N(C)C)cc2)S/C1=N\c1nnc(CC)s1	163*
CCOC(=O)c1cc2sccc2n1CC(=O)N1CCCc2ccccc21	9
COc1cccc(-n2c(Cc3cc(=O)[nH]c(=O)[nH]3)nnc2SCc2cccc(C(F)(F)F)c2)c1	7
O=C(NC1CC1)C1=COCCO1	-5
CCN(CC)c1ccc(N2C(=O)/C(=C/c3cccnc3)SC2=S)cc1	10
Cc1ccc(/C=C/C(=O)NC2CCCCCCC2)o1	0
CC(=O)c1cnc2cc(-c3cccc(Br)c3)nn2c1C	7
Cc1ccc(Cn2c(=O)n(Cc3ccco3)c(=O)c3ccccc32)cc1	4
CC[n+]1c(/C=C(\C)Nc2ccccc2)sc2ccccc21	8
CCCCCNC(=O)N[C@H](C(=O)O)C(C)C	0
CCOC(=O)c1c(-c2ccccc2)oc2ccc(OC)cc12	0
S=C(NCCc1ccccc1)NCc1cccs1	-8
Cc1cc(C(=O)C(=O)O)c(C)n1-c1ccc(Cl)cc1	-6
CC(C)C(NC(=O)C12CC3CC(CC(C3)C1)C2)C(=O)N/N=C/C1=C(N2CCOCC2)C(=C\c2ccc([N+](=O)[O-])cc2)/CC1 (centres undefined)	176
CN(C)C(CNC(=O)CN1C(=O)NC2(CCc3ccccc32)C1=O)c1ccco1 (centres undefined)	-9
Fc1ccc(C(c2nnnn2Cc2ccco2)N2CCN(C3CCCCC3)CC2)cc1 (centres undefined)	89*
SMILES	INS promoter act
Cc1cnc(C)c(N(C)NC(=S)Nc2ccccc2)n1	485*
CCCC(=O)Nc1ccc(C(=O)Nc2nnc(COCC)s2)cc1	408*
O=C(C1CCCO1)N1CCN(S(=O)(=O)c2cccc3nsnc23)CC1 (centres undefined)	-4
COc1ccc(NC(=O)CSc2nnc(-c3ccoc3C)n2CC2CCCO2)cc1 (centres undefined)	506*
O=C(Cn1cc(C(=O)C(F)(F)F)c2ccccc21)NCc1ccco1	6
C/C=C/C=N/Nc1nc(C)cc(=O)[nH]1	6
CCOc1ccccc1-n1c(SCC(N)=O)nc2ccccc2c1=O	3
COc1cccc(/C=C/C(=O)NCc2cn3cc(Cl)ccc3n2)c1OC	-8
FC(F)(F)c1nc(-c2cccs2)ncc1-c1nnnn1-c1ccc(Cl)cc1	3
O=C(NCCc1ccccn1)C1CC(=O)N(Cc2ccccc2Cl)C1 (centres undefined)	131*
O=C1c2cccnc2C(=O)N1Cc1ccccc1	-12
Cc1ccc(CNC(=O)Cn2cccc2C(=O)c2ccccc2)cc1	5
O=C1NN(c2ccc(F)cc2)C(=O)/C1=C\C=C\c1ccco1	3
CCOc1ccc(NC(=O)CCNS(=O)(=O)c2ccc3c(c2)c(=O)n(C)c(=O)n3C)cc1	-9
CCOC(=O)CSc1ncnc2c1cnn2-c1ccccc1	121*
CCc1ccc(NC(=O)Cc2ccc(OC)cc2)cc1	-3
Cc1nn(-c2cc(N3CCOCC3)ccc2N)c(=O)c2ccccc12	6
Cn1nc(C(=O)OCCN2C(=O)c3ccccc3C2=O)c2ccccc2c1=O	3
CCCn1c(=O)c2c(nc3n2CCS3)n(C)c1=O	128
CC(c1ccccn1)N(CCN(C)C)C(=S)Nc1cccc(F)c1 (centres undefined)	10
O=C(Nn1cnnc1)c1cccc(S(=O)(=O)N2CCOCC2)c1	7
Clc1cccc2c1Sc1ccccc1CC2N1CCNCC1 (centres undefined)	3
CCOc1ccc(C2N(c3cc(C)on3)C(=O)C3CCCN32)cc1OC (centres undefined)	120*
CCc1nn(-c2ccccc2)c2c1-c1cc(OC)c(OC)cc1C1(N2)C(=O)Nc2ccccc21 (centres undefined)	-4
CC(C)(C)N(C(=O)Cn1nnc(-c2ccc(F)cc2)n1)C(C(=O)NC1CCCC1)c1ccncc1 (centres undefined)	132
Cc1c(C(=O)NN)nn(-c2ccc(Cl)cc2)c(=O)c1C#N	0
CC1CC(C)CN(CCOc2ccccc2-c2ccccc2)C1 (centres undefined)	464*
Cc1[nH]n(-c2ccccc2)c(=S)c1C=Nc1ccc([N+](=O)[O-])cc1	0
CCCn1c(SCC(=O)c2cc(C)ccc2C)n[nH]c1=O	100*
CCOC(=O)C1=C(C)C(c2ccccc2O)NC(=O)N1 (centres undefined)	0
